One data set is filed under the species Oryctolagus cuniculus. Kind of data set: Inhibition of rabbit muscle Glycogen phosphorylase b at 625 uM using glucose-1-phosphate as substrate in presence of AMP relative to control.
Data set [1] is described as follows: Inhibition of rabbit muscle Glycogen phosphorylase a using glucose-1-phosphate as substrate. Details: species or system Oryctolagus cuniculus. In outline: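 Rabbit muscle GPa (3 μg/mL) was run at 30 °C in the glycogen-synthesis direction in 30 mM imidazole/HCl pH 6.8 containing 60 mM KCl, 0.6 mM EDTA, 0.6 mM DTT and 0.2% w/v glycogen, without AMP. Glc-1-P was 2, 3, 4, 6 and 10 mM with varied inhibitor. Inorganic phosphate release was measured; Ki came from the Km(app) versus [inhibitor] fit.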

Data set [2] in a line: Inhibition of human liver Glycogen phosphorylase a using glucose-1-phosphate as substrate. In outline: (§1)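 Human liver GPa (1 μg/mL) assayed at 30 °C toward glycogen synthesis in 30 mM imidazole/HCl pH 6.8 with 60 mM KCl, 0.6 mM EDTA, 0.6 mM DTT, 0.2% w/v glycogen and no AMP. Glc-1-P was varied at 1, 2, 3, 4 and 6 mM against several inhibitor levels. Released Pi was read; Ki came from Km(app) versus [inhibitor] by weighted nonlinear regression.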

The species named for data set [3] is Homo sapiens. Kind of data set: Competitive inhibition of human liver Glycogen phosphorylase a up to 1000 uM using glucose-1-phosphate as substrate by Lineweaver-Burk plot analysis.
A short description of data set [4]: Inhibition of rabbit muscle Glycogen phosphorylase b using glucose-1-phosphate as substrate in presence of AMP. Further details: species or system Oryctolagus cuniculus. In outline: (§2)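 Rabbit muscle GPb (3 μg/mL) was assayed at 30 °C for glycogen synthesis in 30 mM imidazole/HCl pH 6.8 with 60 mM KCl, 0.6 mM EDTA, 0.6 mM DTT, 0.2% w/v glycogen and 1 mM AMP. Glc-1-P was varied (2, 3, 4, 6, 10 mM) at several inhibitor concentrations. Pi release gave initial rates; Ki came from Km(app) versus [inhibitor] by nonlinear regression.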

The species entered for data set [5] is Homo sapiens. Kind of data set: Competitive inhibition of human liver Glycogen phosphorylase a up to 35 uM using glucose-1-phosphate as substrate by Lineweaver-Burk plot analysis. An outline of the steps: as §1
The test system of the next data set is HepG2. Kind of data set: Cytotoxicity against human HepG2 cells at 80 to 516 uM incubated for 2 hrs. Type of data set: cell-based. The conditions noted are these: hepg2, 2 h.
The species entered for data set [6] is Homo sapiens. Kind of data set: Competitive inhibition of human liver Glycogen phosphorylase a up to 3 uM using glucose-1-phosphate as substrate by Lineweaver-Burk plot analysis. An outline of the steps: as §1
Data set [7] in a line: Inhibition of Glycogen phosphorylase in human HepG2 cells incubated for 2 hrs. In kind it is cell-based. An outline of the steps:
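HepG2 cells were precultured in 25 mmol/L glucose with 10 nM insulin to load glycogen. They were then shifted to 5 mmol/L glucose with inhibitor at 80–516 μM for 2 h to drive glycogenolysis. GP activity was read spectrophotometrically in the whole homogenate, and IC50 was derived from the concentration series.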

For data set [8], the species on record is Homo sapiens. Kind of data set: Competitive inhibition of human liver Glycogen phosphorylase a up to 180 uM using glucose-1-phosphate as substrate by Lineweaver-Burk plot analysis. An outline of the steps:
as §1

Data set [9] is filed under the species Homo sapiens. Kind of data set: Competitive inhibition of human liver Glycogen phosphorylase a up to 650 uM using glucose-1-phosphate as substrate by Lineweaver-Burk plot analysis. An outline of the steps: as §1
The species named for data set [10] is Homo sapiens. Kind of data set: Competitive inhibition of human liver Glycogen phosphorylase a up to 10 uM using glucose-1-phosphate as substrate by Lineweaver-Burk plot analysis. In outline: as §1
Data set [11] can be described thus: Inhibition of rabbit muscle Glycogen phosphorylase b using alpha-D-glucose-1-phosphate as substrate in presence of AMP by dixon plot analysis. Further details: species or system Oryctolagus cuniculus. An outline of the steps:
as §2

Molecules are shown by their SMILES. The source made the active and inactive calls. The rule behind the calls is not given here.

As to `O=C1N=C(c2cccc3ccccc23)N[C@]12O[C@H](CO)[C@@H](O)[C@H](O)[C@H]2O`, the inhibition entry in the data set listed under Oryctolagus cuniculus was “inactive”. Besides, the results for the Ki in [1] and in [2] were 653 µM and 1170 µM, respectively. Also, the inhibition result in the data set filed under Homo sapiens [3] is “Active”.
As for `O=C1N=C(c2cccc3ccccc23)N[C@@]12O[C@H](CO)[C@@H](O)[C@H](O)[C@H]2O`, the inhibitory constant (Ki) worked out at 13 µM in [4], 6.6 µM in data set [1] and 22.2 µM in data set [2]. Further, in the data set listed under Homo sapiens [5], the inhibition result was “Active”.
For the compound `O=C1N=C(c2ccc3ccccc3c2)N[C@@]12O[C@H](CO)[C@@H](O)[C@H](O)[C@H]2O`, the inhibition constant (Ki) in data set [4] stood at 2.11 µM; in [1], 1.13 µM; in [2], 1.72 µM. The Activity result in the data set with HepG2 is given as “Non-Toxic”. Also, the inhibition result in the data set listed under Homo sapiens [6] was “Active”. The half-maximal inhibitory concentration (IC50) in [7] worked out at 177 µM.
In the case of `O=C1N=C(c2ccc(C(F)(F)F)cc2)N[C@]12O[C@H](CO)[C@@H](O)[C@H](O)[C@H]2O`, the inhibition result in the data set filed under Oryctolagus cuniculus was “inactive”.
`O=C1N=C(c2ccc(C(F)(F)F)cc2)N[C@@]12O[C@H](CO)[C@@H](O)[C@H](O)[C@H]2O`: in the data set filed under Oryctolagus cuniculus, the inhibition entry was “inactive”.
As for `O=C1N=C(c2ccccc2)N[C@]12O[C@H](CO)[C@@H](O)[C@H](O)[C@H]2O`, the Ki worked out at 136 µM in data set [4], 34.2 µM in [1] and 96.7 µM in [2]. For the same compound, the inhibition entry in the data set listed under Homo sapiens [8] was “Active”.
Consider `O=C1NC(=S)N[C@@]12O[C@H](CO)[C@@H](O)[C@H](O)[C@H]2O`, for which the Ki in data set [4] came out at 5.1 µM.
For the compound `O=C1N=C(c2ccc3ccccc3c2)N[C@]12O[C@H](CO)[C@@H](O)[C@H](O)[C@H]2O`, the inhibition result in the data set listed under Homo sapiens [9] is “Active”. Also, the inhibition in the data set filed under Oryctolagus cuniculus is 25%. In addition, the Ki in data set [1] came to 212 µM; in data set [2], 371 µM.
With `O=C1NC(=O)[C@]2(N1)O[C@H](CO)[C@@H](O)[C@H](O)[C@H]2O`, the inhibition constant Ki in data set [4] is 105 to 320 µM.
In the case of `O=C1N=C(c2ccccc2)N[C@@]12O[C@H](CO)[C@@H](O)[C@H](O)[C@H]2O`, the inhibition entry in the data set listed under Homo sapiens [10] was “Active”. For the same compound, the Ki was 9 µM in data set [4], 4.5 µM in data set [1] and 8.4 µM in data set [2].
`O=C1NC(=O)[C@@]2(N1)O[C@H](CO)[C@@H](O)[C@H](O)[C@H]2O`: the Ki in data set [4] was found to be 3.1 µM.
With `OC[C@H]1O[C@]2(ON=C(c3ccccc3)S2)[C@H](O)[C@@H](O)[C@@H]1O`, the inhibitory constant (Ki) in data set [11] worked out at 26 µM.
